Measured values as given in ChEMBL document CHEMBL1153864, “Phase transfer catalyzed synthesis of bis-quinolines: antileishmanial activity in experimental visceral leishmaniasis and in vitro antibacterial evaluation” (Eur J Med Chem, 2009).
Converted amounts (≈) assume the structure as drawn. The source made the active and inactive calls. No cut-off for these calls is given here.

Key:
[1] = system: Macrophage; assay: Induction of nitric oxide production in Leishmania donovani MHOM/IN/1983/AG83 infected golden Syrian hamster peritoneal macrophages; assay type: functional, cell-based; settings: Mesocricetus auratus
[2] = system: Proteus mirabilis; assay: Antibacterial activity against Proteus mirabilis 7 at 50 ug/ml after 24 hrs by agar dilution method; assay type: functional; settings: Proteus mirabilis, 7, 24 h
Outline: (§1)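 Agar dilution MIC. Compound dissolved in sterile 0.2% DMSO, diluted in distilled water and mixed into molten nutrient agar (pH 7.2–7.4) at 5, 10, 25, 50; plate with 0.2% DMSO as control. Gram-positives grown 18 h in nutrient broth, Gram-negatives in peptone water. Stationary-phase suspension set to 0.5 McFarland, diluted 1:100, spot-inoculated at about 10^5 CFU per loopful. Plates held 24 h at 37 °C (up to 72 h if needed). MIC is the lowest level with no growth.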

[3] = system: Leishmania donovani; assay: Antileishmanial activity against Leishmania donovani MHOM/IN/1983/AG83 promastigotes infected BALB/c mouse assessed as liver weight at 12.5 mg/kg, ip administered two times per week for 4 weeks; assay type: functional; settings: route intraperitoneal
Outline: (§2)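 BALB/c mice (4-6 weeks) were infected iv with 2 × 10^7 freshly transformed promastigotes. One month later, groups were dosed ip in 0.2% Tween 80 in PBS (0.02 M), twice weekly for one month (8 doses); controls got vehicle only. Mice were killed one month post-treatment and spleen and liver were weighed. Parasite load came from Giemsa impression smears as organ weight (mg) × amastigotes per cell nucleus × 2 × 10^5. Values are mean ± S.E. of 5 mice; unpaired t-test.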

[4] = system: Escherichia coli; assay: Antibacterial activity against Escherichia coli ATCC 25938 at 10 ug/ml after 24 hrs by agar dilution method; assay type: functional, organism-based; outline: as §1
[5] = system: Staphylococcus aureus; assay: Antibacterial activity against Staphylococcus aureus ML6 at 50 ug/ml after 24 hrs by agar dilution method; assay type: functional; settings: ML6, 24 h; outline: as §1
[6] = system: Leishmania donovani; assay: Antileishmanial activity against Leishmania donovani MHOM/IN/1983/AG83 promastigotes infected BALB/c mouse assessed as liver weight at 5.5 mg/kg, ip administered two times per week for 4 weeks; assay type: functional; settings: route intraperitoneal; outline: as §2
[7] = system: Leishmania donovani; assay: Antileishmanial activity against Leishmania donovani MHOM/IN/1983/AG83 promastigotes assessed as induction of chromatin condensation at 11.5 ug/ml after 2 hrs by transmission electron microscopy; assay type: functional, organism-based
[8] = system: Shigella dysenteriae; assay: Antibacterial activity against Shigella dysenteriae 7 NCTC 519/66 at 5 ug/ml after 24 hrs by agar dilution method; assay type: functional, organism-based
[9] = system: Proteus mirabilis; assay: Antibacterial activity against Proteus mirabilis 175 after 24 hrs by agar dilution method; assay type: functional; settings: Proteus mirabilis, 175, 24 h; outline: as §1
[10] = system: Leishmania donovani; assay: Antileishmanial activity against Leishmania donovani MHOM/IN/1983/AG83 promastigotes assessed as induction of membrane blebbing at 11.5 ug/ml after 2 hrs by transmission electron microscopy; assay type: functional, organism-based
Outline: (§3)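 Log-phase promastigotes, grown at 22 °C in M199 with 10% FBS, were exposed for 2 h to the compound; controls received 0.1% DMSO alone. Cells were then sectioned, stained on copper grids with uranyl acetate and lead acetate for 10-15 min each, and examined by TEM for ultrastructural changes.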

[11] = system: Mus musculus; assay: Toxicity in BALB/c mouse assessed as effect on blood urea levels at 12.5 mg/kg, ip administered two times per week for 4 weeks; assay type: organism-based; parameters: dose 12.5 mg/kg, route intraperitoneal; settings: in vivo, 672 h
Outline: (§4)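 Normal BALB/c mice were dosed ip twice per week for 4 weeks. Blood was collected one month after treatment, and serum SGPT and SGOT (IU/l) and blood urea (mg/dl) were measured with commercial kits and compared with untreated normal mice.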

[12] = Down regulation of IL6 release Leishmania donovani MHOM/IN/1983/AG83 infected bacterial liposaccharide-stimulated golden Syrian hamster peritoneal macrophages; assay type: functional, cell-based; settings: Mesocricetus auratus; Macrophage
[13] = system: Leishmania donovani; assay: Antileishmanial activity against Leishmania donovani MHOM/IN/1983/AG83 promastigotes infected BALB/c mouse assessed as reduction in liver parasite burden at 5.5 mg/kg, ip administered two times per week for 4 weeks relative to control; assay type: functional; parameters: scale not given: the % may be the effect or the level left; settings: route intraperitoneal; outline: as §2
[14] = system: Vibrio cholerae; assay: Antibacterial activity against Vibrio cholerae 582 at 10 ug/ml after 24 hrs by agar dilution method; assay type: functional; settings: Vibrio cholerae, 582, 24 h
[15] = system: Vibrio cholerae; assay: Antibacterial activity against Vibrio cholerae 569B at 5 ug/ml after 24 hrs by agar dilution method; assay type: functional, organism-based
[16] = system: Escherichia coli; assay: Antibacterial activity against Escherichia coli ATCC 25938 at 5 ug/ml after 24 hrs by agar dilution method; assay type: functional, organism-based; outline: as §1
[17] = system: Shigella dysenteriae; assay: Antibacterial activity against Shigella dysenteriae 6 NCTC 100/54 at 50 ug/ml after 24 hrs by agar dilution method; assay type: functional; settings: 6 NCTC 100/54, 24 h
[18] = system: Leishmania donovani; assay: Antileishmanial activity against Leishmania donovani MHOM/IN/1983/AG83 promastigotes infected BALB/c mouse assessed as reduction in spleen parasite burden at 12.5 mg/kg, ip administered two times per week for 4 weeks relative to control; assay type: functional; parameters: scale not given: the % may be the effect or the level left; settings: route intraperitoneal; outline: as §2
[19] = system: Staphylococcus aureus; assay: Antibacterial activity against Staphylococcus aureus ML6 at 10 ug/ml after 24 hrs by agar dilution method; assay type: functional; settings: ML6, 24 h; outline: as §1
[20] = system: Vibrio cholerae; assay: Antibacterial activity against Vibrio cholerae 569B after 24 hrs by agar dilution method; assay type: functional
[21] = system: Leishmania donovani; assay: Antileishmanial activity against Leishmania donovani MHOM/IN/1983/AG83 promastigotes assessed as induction of kinetoplast enlargement at 2 ug/ml after 2 hrs by transmission electron microscopy; assay type: functional, organism-based; outline: as §3
[22] = system: Staphylococcus aureus; assay: Antibacterial activity against Staphylococcus aureus ML6 at 25 ug/ml after 24 hrs by agar dilution method; assay type: functional; settings: ML6, 24 h; outline: as §1
[23] = system: Shigella dysenteriae; assay: Antibacterial activity against Shigella dysenteriae 6 NCTC 100/54 at 5 ug/ml after 24 hrs by agar dilution method; assay type: functional, organism-based
[24] = system: Proteus mirabilis; assay: Antibacterial activity against Proteus mirabilis 7 at 5 ug/ml after 24 hrs by agar dilution method; assay type: functional, organism-based; outline: as §1
[25] = system: Proteus mirabilis; assay: Antibacterial activity against Proteus mirabilis 175 at 10 ug/ml after 24 hrs by agar dilution method; assay type: functional, organism-based; outline: as §1
[26] = system: Vibrio cholerae; assay: Antibacterial activity against Vibrio cholerae 582 at 50 ug/ml after 24 hrs by agar dilution method; assay type: functional; settings: Vibrio cholerae, 582, 24 h
[27] = system: Bacillus licheniformis; assay: Antibacterial activity against […] Bacillus licheniformis NCTC 10341 at 50 ug/ml after 24 hrs by agar dilution method; assay type: functional; settings: NCTC 10341, 24 h; outline: as §1
[28] = system: Staphylococcus aureus; assay: Antibacterial activity against Staphylococcus aureus ML145 at 10 ug/ml after 24 hrs by agar dilution method; assay type: functional; settings: ML145, 24 h; outline: as §1
[29] = system: Leishmania donovani; assay: Antileishmanial activity against Leishmania donovani MHOM/IN/1983/AG83 amastigotes by Giemsa staining; assay type: functional, organism-based
Outline: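 Peritoneal macrophages from thioglycolate-elicited exudate (~2×10^6/ml), adhered overnight on coverslips in RPMI-1640 + 10% FBS at 37 °C, 5% CO2. Infected 6 h with stationary-phase AG83 promastigotes (2×10^7/ml), washed, then exposed 24 h to 0.5, 1, 3, 5, 10 compound. Methanol-fixed, Giemsa-stained; amastigotes per 200 macrophages counted against untreated controls.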

[30] = system: Mus musculus; assay: Toxicity in BALB/c mouse assessed as effect on serum glutamate pyruvate transaminase levels at 5.5 mg/kg, ip administered two times per week for 4 weeks; assay type: organism-based; parameters: dose 5.5 mg/kg, route intraperitoneal; settings: in vivo, 672 h; outline: as §4
[31] = system: Proteus mirabilis; assay: Antibacterial activity against Proteus mirabilis 7 at 10 ug/ml after 24 hrs by agar dilution method; assay type: functional, organism-based; outline: as §1
[32] = system: Staphylococcus aureus; assay: Antibacterial activity against Staphylococcus aureus ML145 at 50 ug/ml after 24 hrs by agar dilution method; assay type: functional; settings: ML145, 24 h; outline: as §1

Q: Which Activity [1] does the source give for Clc1ccc(OCOc2ccc(Cl)c3cccnc23)c2ncccc12 here?
A: The Activity was “Active”.

Q: And the inhibition at 50 µg/mL [2]?
A: The inhibition at 50 µg/mL was 100%.

Q: And the Activity [3]?
A: Its Activity is 900 mg.

Q: What about the Activity [4] of the same molecule?
A: The Activity was “inactive”.

Q: What about the inhibition at 50 µg/mL [5] of the same molecule?
A: Its inhibition at 50 µg/mL is 100%.

Q: What about the Activity [6] of the same molecule?
A: The Activity was 1120 mg.

Q: What about the Activity [7] of the same molecule?
A: Its Activity is “Active”.

Q: And the Activity [8]?
A: Its Activity is “inactive”.

Q: What about the MIC [9] of the same molecule?
A: The MIC was 50 µg/mL (≈ 135 µM).

Q: What about the Activity [10] of the same molecule?
A: Its Activity is “Active”.

Q: And the Activity [11]?
A: The Activity was “Non-toxic”.

Q: What about the Activity [12] of the same molecule?
A: The Activity was “Active”.

Q: What about the Activity [13] of the same molecule?
A: Its Activity is 78%.

Q: What about the inhibition at 10 µg/mL [14] of the same molecule?
A: Its inhibition at 10 µg/mL is 100%.

Q: And the Activity [15]?
A: Its Activity is “inactive”.

Q: And the Activity [16]?
A: Its Activity is “inactive”.

Q: What about the inhibition at 50 µg/mL [17] of the same molecule?
A: The inhibition at 50 µg/mL was 100%.

Q: What about the Activity [18] of the same molecule?
A: Its Activity is 95%.

Q: What about the inhibition at 10 µg/mL [19] of the same molecule?
A: The inhibition at 10 µg/mL was 100%.

Q: And the MIC [20]?
A: Its MIC is 25 µg/mL (≈ 67.3 µM).

Q: And the Activity [21]?
A: The Activity was “Active”.

Q: What about the inhibition at 25 µg/mL [22] of the same molecule?
A: Its inhibition at 25 µg/mL is 100%.

Q: And the Activity [23]?
A: The Activity was “inactive”.

Q: What about the Activity [24] of the same molecule?
A: The Activity was “inactive”.

Q: What about the Activity [25] of the same molecule?
A: The Activity was “inactive”.

Q: And the inhibition at 50 µg/mL [26]?
A: Its inhibition at 50 µg/mL is 100%.

Q: And the inhibition at 50 µg/mL [27]?
A: The inhibition at 50 µg/mL was 100%.

Q: What about the inhibition at 10 µg/mL [28] of the same molecule?
A: Its inhibition at 10 µg/mL is 100%.

Q: What about the IC50 [29] of the same molecule?
A: Its IC50 is 2.1 µg/mL (≈ 5.66 µM).

Q: What about the Activity [30] of the same molecule?
A: Its Activity is “Non-toxic”.

Q: And the Activity [31]?
A: The Activity was “inactive”.

Q: What about the inhibition at 50 µg/mL [32] of the same molecule?
A: The inhibition at 50 µg/mL was 100%.
